# Results published in the M2OR odorant receptor database.
# Target: T1, OR10J5 (Homo sapiens) (UniProt Q8NHC4)
# T1 sequence (whole entry): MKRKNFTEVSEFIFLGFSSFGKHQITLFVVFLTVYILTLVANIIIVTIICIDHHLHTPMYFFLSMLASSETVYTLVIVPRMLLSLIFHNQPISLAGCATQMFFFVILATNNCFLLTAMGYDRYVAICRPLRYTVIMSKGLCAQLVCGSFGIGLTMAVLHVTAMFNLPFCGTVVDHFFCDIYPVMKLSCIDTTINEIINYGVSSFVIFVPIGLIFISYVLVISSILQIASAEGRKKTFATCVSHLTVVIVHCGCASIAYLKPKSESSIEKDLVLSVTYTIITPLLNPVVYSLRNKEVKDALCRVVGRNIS
# Conditions: stereoisomer not certain
# Method in brief: (§1)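 Whether a receptor–molecule pair is responsive (active) rests on the original authors' judgment that its measured signal was statistically different from baseline. Pairs without that judgment are non-responsive (inactive). Sources used varied assay methods, commonly transient luciferase assays in mammalian cell lines.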
# 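Note: active if original authors judged signal statistically different from baseline.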
row,Structure (SMILES),odorant receptor agonist call
1,CCCCCCCCS,inactive
2,CCCCOC=O,inactive
3,CC(=O)OCc1ccccc1,inactive
4,CCCCCCCCCO,inactive
5,CC(C)=CCCC(C)CCO (centres undefined),inactive
6,CCCCCC1=C(C)CCC1=O,inactive
7,CCCCCCCCCCO,inactive
8,O=C1CCOc2ccccc21,inactive
9,CC(=O)Oc1ccccc1,inactive
10,O=C(c1ccccc1)c1ccccc1,inactive
11,CCC(=O)O,inactive
12,CCCCCCCC(=O)[O-].[H+],inactive
13,CCCC(C)=O,inactive
14,CCCCCCC(=O)[O-].[H+],inactive
15,CCCCCOC(=O)CCCCC,inactive
16,CCCCCO,inactive
17,COc1cc(C(=O)O)ccc1O,inactive
18,CCC(=O)C(=O)CC,inactive
19,CC(=O)OCC=C(C)C,inactive
20,C=CCOC(=O)CCCCCC,inactive
21,CCCCCCCCO,inactive
22,CCCCCCO,inactive
23,CCCCCCCO,inactive
24,CC(C)=CCCC(C)=CCO,inactive
25,CCOC(=O)C(C)C,inactive
26,CCCCCCC(C)=O,inactive
27,c1ccccc1,inactive
28,O=C1Cc2ccccc2O1,inactive
29,O=c1ccc2ccccc2o1,inactive

# Target: T2, OR10S1 (Homo sapiens) (UniProt Q8NGN2)
# T2 sequence (whole entry): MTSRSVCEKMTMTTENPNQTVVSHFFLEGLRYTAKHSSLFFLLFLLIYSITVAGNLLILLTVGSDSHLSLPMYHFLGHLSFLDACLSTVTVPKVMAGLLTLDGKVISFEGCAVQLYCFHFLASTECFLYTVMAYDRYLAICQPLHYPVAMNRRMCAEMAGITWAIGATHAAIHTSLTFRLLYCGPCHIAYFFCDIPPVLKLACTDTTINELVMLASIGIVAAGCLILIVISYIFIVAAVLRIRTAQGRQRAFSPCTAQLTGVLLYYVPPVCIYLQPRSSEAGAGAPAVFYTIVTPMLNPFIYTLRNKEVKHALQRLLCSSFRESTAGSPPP
# Conditions: stereoisomer not certain
# Method in brief: as §1
row,Structure (SMILES),odorant receptor agonist call
1,CCC(C)CO (centres undefined),inactive
2,CCC(=O)O,inactive
3,CC(C)=CCCC(C)=CCO,active
4,CCCCCCCCCCCC(=O)OC,inactive
5,O=c1ccc2ccccc2o1,inactive
